For eight compounds, EC50, CC50 and selectivity ratio results are on record in ChEMBL document CHEMBL1138199, “Identification of compounds with anti-West Nile Virus activity” (J Med Chem, 2006).

In general, EC50 refers to the concentration giving half of the maximal effect. Broadly, the CC50 is the concentration at which the toxic effect on the cells reaches its halfway point.

A value given as a limit tells only on which side of the number the result lay.

In the first series the test system is West Nile virus. Kind of series: Inhibition of Rluc-FL-WNV replicon in Vero cells. The class given is functional, organism-based.
Details: not given
A digest of the protocol: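 Vero cells infected with full-length WNV carrying Renilla luciferase reporter (Rluc-FL-WNV), covering entry, replication and assembly; inhibition read as suppression of luciferase signal. Compounds first screened at 30 µM in 1% DMSO final, then EC50 (µM) determined.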
`O=C(c1ccccc1)N1N=C(c2cccs2)CC1c1ccc(Cl)cc1` (stereo unspecified) gave an EC50 of 23 µM.
For `CN1CCN(c2cc(-c3ccc(C(C)(C)C)cc3)nc3ccccc23)CC1`, the EC50 amounted to 15 µM.
As for `CN1CCN(c2cc(-c3ccc(C(C)(C)C)cc3)c3ccccc3n2)CC1`, the EC50 came to 30 µM.
Still for that read-out and setting: then `CN1CCN(Cc2ccc3c(c2)Oc2ccccc2C3)CC1`, with > 30 µM; and `CN1CCN(Cc2ccc3c(c2)Oc2ccccc2C3O)CC1` (stereo unspecified), with 10 µM; and `CN1CCN(C(=O)c2cccc3c(Oc4ccccc4)c4ccccc4nc23)CC1`, with 20 µM.
Turning to `COc1c(C)c2c(c(O)c1C/C=C(\C)CCC(=O)O)C(=O)OC2` [MYCOPHENOLIC ACID], it took 0.04 µM to reach a half-maximal effect (EC50).
Consider `NC(=O)c1ncn([C@@H]2O[C@H](CO)[C@@H](O)[C@H]2O)n1` [RIBAVIRIN], for which the EC50 is 30 µM. Against the preceding compound, the EC50 is about 750-fold higher.

The subject of the next series is BHK-21. Kind of series: Cytotoxicity against BHK21 cell line by MTT assay. The class given is functional. The conditions noted are these: Mesocricetus auratus. The essentials: (§1)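 MTT cytotoxicity assay run in BHK-21 and Vero cells on compounds giving >50% Rluc inhibition in the primary screens; CC50 reported in µM.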
As to `O=C(c1ccccc1)N1N=C(c2cccs2)CC1c1ccc(Cl)cc1` (stereo unspecified), the CC50 is > 300 µM.
The compound `CN1CCN(c2cc(-c3ccc(C(C)(C)C)cc3)nc3ccccc23)CC1` had a CC50 of 50 µM. This counts as double-digit micromolar.
`CN1CCN(c2cc(-c3ccc(C(C)(C)C)cc3)c3ccccc3n2)CC1` yielded a CC50 of 110 µM.
As for `CN1CCN(Cc2ccc3c(c2)Oc2ccccc2C3)CC1`, the midpoint of cytotoxicity, the CC50, lay at 200 µM.
For the compound `CN1CCN(Cc2ccc3c(c2)Oc2ccccc2C3O)CC1` (stereo unspecified), it took 325 µM to reach half-maximal cytotoxicity (CC50).
Compound `CN1CCN(C(=O)c2cccc3c(Oc4ccccc4)c4ccccc4nc23)CC1` yielded a CC50 of 150 µM.

A further series has as its system BHK-21. Kind of series: Inhibition of West Nile virus VLP replicon in BHK21 cell line. The class given is functional, cell-based. The note with it: Mesocricetus auratus. The essentials: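 Naive BHK-21 cells infected with virus-like particles, made by expressing WNV structural proteins in cells carrying the Rluc-Neo-Rep replicon, which package replicon RNA. This captures entry and replication but not assembly. Inhibition is read as suppression of Renilla luciferase signal. Compounds were given in 1% DMSO final, and EC50 is in µM.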
A general note: A replicon is a self-replicating genome or part of one, used to study replication in cells.
Compound `O=C(c1ccccc1)N1N=C(c2cccs2)CC1c1ccc(Cl)cc1` (stereo unspecified) displayed an EC50 of 15 µM.
The compound `CN1CCN(c2cc(-c3ccc(C(C)(C)C)cc3)nc3ccccc23)CC1` yielded an EC50 of 8 µM.
In the case of `CN1CCN(c2cc(-c3ccc(C(C)(C)C)cc3)c3ccccc3n2)CC1`, the EC50 is 20 µM.
In the case of `CN1CCN(Cc2ccc3c(c2)Oc2ccccc2C3)CC1`, the EC50 is 28 µM.
The compound `CN1CCN(Cc2ccc3c(c2)Oc2ccccc2C3O)CC1` (stereo unspecified) displayed an EC50 of 4 µM.
`CN1CCN(C(=O)c2cccc3c(Oc4ccccc4)c4ccccc4nc23)CC1` came in with an EC50 of 20 µM.
As for `COc1c(C)c2c(c(O)c1C/C=C(\C)CCC(=O)O)C(=O)OC2` [MYCOPHENOLIC ACID], the EC50 was 0.04 µM.
`NC(=O)c1ncn([C@@H]2O[C@H](CO)[C@@H](O)[C@H]2O)n1` [RIBAVIRIN] gave an EC50 of 1.1 µM.

The subject of a further series is Vero. Kind of series: Cytotoxicity against Vero cells by MTT assay. The format is functional. The conditions noted are these: Chlorocebus sabaeus. The essentials: as §1
As to `O=C(c1ccccc1)N1N=C(c2cccs2)CC1c1ccc(Cl)cc1` (stereo unspecified), the CC50 is > 300 µM.
For the compound `CN1CCN(c2cc(-c3ccc(C(C)(C)C)cc3)nc3ccccc23)CC1`, the CC50 is 20 µM. This lies in the double-digit micromolar range.
Compound `CN1CCN(c2cc(-c3ccc(C(C)(C)C)cc3)c3ccccc3n2)CC1` registered a CC50 of 25 µM.
Same read-out and setting: then `CN1CCN(Cc2ccc3c(c2)Oc2ccccc2C3)CC1`, with 90 µM; and `CN1CCN(Cc2ccc3c(c2)Oc2ccccc2C3O)CC1` (stereo unspecified), with 50 µM.
`CN1CCN(C(=O)c2cccc3c(Oc4ccccc4)c4ccccc4nc23)CC1` gave a CC50 of 50 µM.

Test system in another series: not listed separately
Kind of series: Therapeutic index (CC50/EC50) in BHK21 cells. The class given is cell-based, BHK-21. The note with it: hamster, read-out: Ratio CC50/EC50. The essentials: (§2)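 TI computed as CC50/EC50, using MTT CC50 and replicon EC50 in BHK-21 cells, or MTT CC50 and Rluc-FL-WNV EC50 in Vero cells.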
On to `O=C(c1ccccc1)N1N=C(c2cccs2)CC1c1ccc(Cl)cc1` (stereo unspecified), for which the selectivity ratio was > 18.
Consider `CN1CCN(c2cc(-c3ccc(C(C)(C)C)cc3)nc3ccccc23)CC1`, for which the selectivity ratio stood at 3.4.
For `CN1CCN(c2cc(-c3ccc(C(C)(C)C)cc3)c3ccccc3n2)CC1`, the selectivity ratio was determined as 6.5.
`CN1CCN(Cc2ccc3c(c2)Oc2ccccc2C3)CC1`: the selectivity ratio was < 6.7.
For the compound `CN1CCN(Cc2ccc3c(c2)Oc2ccccc2C3O)CC1` (stereo unspecified), the selectivity ratio worked out at 24.
As to `CN1CCN(C(=O)c2cccc3c(Oc4ccccc4)c4ccccc4nc23)CC1`, the selectivity ratio was determined as 7.5.

The next series concerns West Nile virus. Nature of the series: Inhibition of West Nile viral Rluc-Neo-Rep in BHK21 cell line. The class given is functional, organism-based. The note with it: BHK-21. The essentials: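 BHK-21 cell line stably carrying Rluc-Neo-Rep replicon; inhibition read as suppression of Renilla luciferase signal. Initial screen at 30 µM, 1% DMSO final; EC50 (µM) then determined.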
Compound `O=C(c1ccccc1)N1N=C(c2cccs2)CC1c1ccc(Cl)cc1` (stereo unspecified) yielded an EC50 of 17 µM.
On the same count and under the same terms, for `CN1CCN(c2cc(-c3ccc(C(C)(C)C)cc3)nc3ccccc23)CC1` the value was 14.5 µM; for `CN1CCN(c2cc(-c3ccc(C(C)(C)C)cc3)c3ccccc3n2)CC1`, 17 µM.
Consider `CN1CCN(Cc2ccc3c(c2)Oc2ccccc2C3)CC1`, for which the EC50 was > 30 µM.
In turn, `CN1CCN(Cc2ccc3c(c2)Oc2ccccc2C3O)CC1` (stereo unspecified) had an EC50 of 13.5 µM. In other words, the double-digit micromolar range.
As to `CN1CCN(C(=O)c2cccc3c(Oc4ccccc4)c4ccccc4nc23)CC1`, a half-maximal effect (EC50) was put at 20 µM.
For `COc1c(C)c2c(c(O)c1C/C=C(\C)CCC(=O)O)C(=O)OC2` [MYCOPHENOLIC ACID], it took 1.4 µM to reach a half-maximal effect (EC50).
In the case of `NC(=O)c1ncn([C@@H]2O[C@H](CO)[C@@H](O)[C@H]2O)n1` [RIBAVIRIN], it took 18 µM to reach a half-maximal effect (EC50).

A further series relates to Vero. Nature of the series: Inhibition of West Nile viral Rluc-Neo-Rep in Vero cells. The note with it: Chlorocebus sabaeus. The class given is functional, cell-based. A digest of the protocol:
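Vero cells containing the Rluc-Neo-Rep replicon, used to check cell-line dependence; inhibition measured as suppression of Renilla luciferase signal, EC50 in µM.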
`O=C(c1ccccc1)N1N=C(c2cccs2)CC1c1ccc(Cl)cc1` (stereo unspecified) returned an EC50 of 15 µM.
Compound `COc1c(C)c2c(c(O)c1C/C=C(\C)CCC(=O)O)C(=O)OC2` [MYCOPHENOLIC ACID] came in with an EC50 of 0.08 µM.
Turning to `NC(=O)c1ncn([C@@H]2O[C@H](CO)[C@@H](O)[C@H]2O)n1` [RIBAVIRIN], a half-maximal effect (EC50) was put at 119 µM.

Test system in another series: not listed separately
Kind of series: Therapeutic index (CC50/EC50) in Vero cells. The note with it: monkey, read-out: Ratio CC50/EC50. The class given is cell-based. A digest of the protocol: as §2
As to `O=C(c1ccccc1)N1N=C(c2cccs2)CC1c1ccc(Cl)cc1` (stereo unspecified), the selectivity ratio is > 13.
Same read-out and setting: for `CN1CCN(c2cc(-c3ccc(C(C)(C)C)cc3)nc3ccccc23)CC1` the value was 1.3.
Turning to `CN1CCN(c2cc(-c3ccc(C(C)(C)C)cc3)c3ccccc3n2)CC1`, the selectivity ratio worked out at 0.8.
The same measure, in the same setting: then `CN1CCN(Cc2ccc3c(c2)Oc2ccccc2C3)CC1`, with < 3; and `CN1CCN(Cc2ccc3c(c2)Oc2ccccc2C3O)CC1` (stereo unspecified), with 5; and `CN1CCN(C(=O)c2cccc3c(Oc4ccccc4)c4ccccc4nc23)CC1`, with 2.5.
